# Active and inactive are the calls of the source. The rule behind the calls is not given here.
# What was measured:
# Homo sapiens [1] = species on record: Homo sapiens; assay: Inhibition of human neutrophil leukotriene B4 induced neutrophil degranulation at 10e-5 M compound concentration; NA = not active; assay type: functional
# Outline: (§1)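 Human neutrophils (3×10^6 in 1 mL HBSS) preincubated with cytochalasin B (5 µg) 5 min at 37 °C, then compound 7 min, then stimulated 2-20 min with LTB4 5×10^-8 M. Degranulation read as myeloperoxidase released into medium; pellets sonicated in phosphate buffer with 0.4% Triton X-100, supernatants brought to 0.4% Triton, both assayed.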
# Homo sapiens [2] = species on record: Homo sapiens; assay: Inhibition of human neutrophil leukotriene B4 induced neutrophil chemotaxis at 10e-5 M compound concentration; NA = not active; assay type: functional
# Outline: (§2)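 Human neutrophils isolated from citrated peripheral blood by 5% dextran sedimentation, Histopaque centrifugation and hypotonic erythrocyte lysis. 3×10^6 cells/mL in HEPES-buffered HBSS in upper well of modified Boyden chamber; lower well, across polycarbonate membrane, held HBSS or 3×10^-8 M LTB4 ± compound. 90 min, 37 °C; lower-well cells lysed, nuclei counted (Coulter); % inhibition after subtracting mean HBSS random migration.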
# [3] = molecular target: T1, Cysteinyl leukotriene receptor 1 (Cavia porcellus) (UniProt Q2NNR5); assay: Inhibition of binding to the leukotriene D4 receptor at 1*10e-5 M concentration
# T1 sequence (whole entry): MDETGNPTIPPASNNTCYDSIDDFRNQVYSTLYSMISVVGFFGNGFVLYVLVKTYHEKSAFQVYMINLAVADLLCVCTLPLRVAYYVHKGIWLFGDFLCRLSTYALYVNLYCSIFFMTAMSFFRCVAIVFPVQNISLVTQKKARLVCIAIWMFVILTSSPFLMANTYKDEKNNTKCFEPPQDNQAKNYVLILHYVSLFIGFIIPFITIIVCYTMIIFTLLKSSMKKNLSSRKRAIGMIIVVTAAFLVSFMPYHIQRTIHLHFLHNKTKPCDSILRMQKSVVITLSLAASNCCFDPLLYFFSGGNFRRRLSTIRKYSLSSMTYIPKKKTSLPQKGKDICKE
# Outline: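 Competition binding at LTD4 receptor: protein adjusted to about 0.1 nM receptor with 1 nM [3H]LTD4, 30 min at 24 °C; bound and free ligand separated by filtration. Compound tested at 1×10^-5 M.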
# Cavia porcellus = assay: Topical effective dose when coapplied with phorbol ester (PMA) was assessed by ear weight as a reflection of edema; assay type: functional
# Homo sapiens [4] = assay: Blood plasma levels of compound after 40 mg/kg oral dose of compound at 12 hr; assay type: functional, organism-based; parameters: dose 40 mg/kg
# Outline: (§3)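 Single 40 mg/kg oral dose; blood plasma drug level sampled at 1 h and 12 h after dosing.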
# Homo sapiens [5] = assay: Blood plasma levels of compound after 40 mg/kg oral dose of compound at 1 hr; assay type: functional, organism-based; parameters: dose 40 mg/kg; outline: as §3
# Homo sapiens [6] = species on record: Homo sapiens; assay: Inhibition of human neutrophil leukotriene B4 induced neutrophil chemotaxis; assay type: functional; outline: as §2
# Homo sapiens [7] = species on record: Homo sapiens; assay: Inhibition of human neutrophil leukotriene B4 induced neutrophil degranulation; assay type: functional; outline: as §1
# Bos taurus = species on record: Bos taurus; assay: Inhibition of bovine heart phosphodiesterase at 50 uM (no inhibition)
inhibition [3],IC50 (Homo sapiens [6]),IC50 (Homo sapiens [7]),inhibition (Bos taurus),Structure (SMILES),Activity (Homo sapiens [1]),Activity (Homo sapiens [2]),ED50 (Cavia porcellus),Plasma level (Homo sapiens [4]),Plasma level (Homo sapiens [5])
,,,,CCCc1c(OCCCOc2ccc3c(c2CCC)OC(C(=O)O)CC3)ccc(C(C)=O)c1O (centres undefined),inactive,inactive,,,
4%,2 µM,1 µM,inactive,CCCc1c(OCCCOc2ccc(C(C)=O)c(OC)c2CCC)ccc2c1OC(C(=O)O)CC2 (centres undefined) [SC-41390],,,4.1 uM ear-1,12 µg/mL,7 µg/mL

# Source: ChEMBL document CHEMBL1124474, “7-[3-(4-acetyl-3-methoxy-2-propylphenoxy)propoxy]-3,4-dihydro-8- propyl-2H-1-benzopyran-2-carboxylic acid: an orally active selective leukotriene B4 receptor antagonist” (J Med Chem, 1989)
